STAT3 inh: IL-6 driven STAT3 reporter inhibitors, primary screen, U3A cells, luciferase, luminescence, MLSCN library; IL-6 STAT3-luciferase reporter; host cell line lacks STAT1; inhibition, % at 5.5 µM; hit rate 0.89% among 190,000;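 active = inhibition above the mean inhibition across all screened compounds plus 3 SD, cut at about 44% in these data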;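 note: 0% = DMSO only wells and 100% = 100 µM nifuroxazide control wells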
b-catenin transl: modulators of beta-catenin nuclear translocation, primary screen, imaging, HeLa cells, immunofluorescence, high-content; nuclear translocation activity, % at 5 µM; hit rate 0.3% among 190,000;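 active = nuclear translocation activity above 50% at 5 µM, with a well cell count of 50 or more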;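 note: per-cell ratio of nuclear to cytoplasmic median beta-catenin stain intensity; plate controls were DMSO negative control for no effect and GSK-3 inhibitor IX positive control for full effect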
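assay system = human HeLa cells, endogenous beta-catenin | times = compound treatment 24 h, 37°C, 5% CO2 | detection = Anti-beta-catenin immunofluorescence on PFA-fixed, Triton-permeabilized cells, DAPI nuclei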
MT stabilizer: microtubule stabilizers in HeLa cells, primary screen, imaging, high-content imaging. HeLa tubulin immunostaining HCS, 24 h; share of cells brighter than vehicle mean+2SD. % tubulin-high responders, % at 10 µM. hit rate 0.83% among 200,000;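 active = plate Z-score above 3 for both tubulin-high and condensed-nucleus cell shares, with cell loss under 80%, at 10 µM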;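 note: anti alpha tubulin signal scored within the nucleus-defined area of each cell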
STAT3 act-1: IL-6 driven STAT3 reporter potentiators, primary screen, U3A cells, luciferase, luminescence, MLSCN library; hit rate 0.91% among 190,000; IL-6 STAT3-luciferase reporter; 100% = signal with IL-6 EC80 alone; activation (% of control), % at 5.6 µM;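 active = activation above the screen-wide mean of compound activation plus 3 SD, cut at about 130% in these data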;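 note: 0% = background luminescence of wells with medium and substrate only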
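Material: human U3A cells carrying STAT3-luciferase construct. Measured by: reporter luminescence signal. Timing: compound 1 h, then IL-6 6 h at 37 °C.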
STAT1 inh-1: STAT1 signaling inhibitors, primary screen, cell-based, HTS, luciferase reporter; NIH 3T3 STAT1-luciferase reporter, IFN-gamma, luminescence; inhibition, % at 5.5 µM; hit rate 0.35% among 200,000; AID 920, 2007;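 active = inhibition above a set limit, the mean inhibition across all tested compounds plus 3 SD, cut at about 34% in these data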;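 note: 0% = IFN-gamma with DMSO and 100% = IFN-gamma with 300 µM nifuroxazide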
STAT3 act-2: STAT3 reporter potentiators, retest of hits, confirmation, U3A cells, luciferase, luminescence. shares compounds with STAT3 act-1. IL-6 potentiation; U3A cells lack STAT1; 100 means same as IL-6 alone. potentiation (% of control), % at 5.7 µM. hit rate 64% among 1,200;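 active = percent activation of the STAT3 luciferase reporter above a set limit taken from the earlier primary screen, cut at about 130% in these data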;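 note: 0% = background signal of medium plus substrate and 100% = median of IL-6 with DMSO wells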
NFkB act 2: NF-kB reporter activators in human cells, counter-screen for STAT3 activator project; shares compounds with STAT3 act-1; AID 1309, 2008; activation (% of control), % at 5.7 µM; hit rate 11% among 1,200; NF-kappaB reporter activation; in the data active = activation above about 120%;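 note: reporter induced by TNF-alpha stimulation; 100% = median of stimulated DMSO wells and 0% = no signal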
STAT1 act STAT3c: STAT1 reporter activators, IFN-gamma induced, counter-screen for STAT3 activator project, cell-based, NIH 3T3, luciferase luminescence; NIH 3T3 STAT1-luciferase reporter; activation (% of control), % at 5.7 µM; shares compounds with STAT3 act-1; hit rate 13% among 1,200;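 active = activation above the solvent-only control well mean plus 3 SD, set per screening run, cut at about 120% in these data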;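 note: 100% = IFN-gamma with DMSO median signal so 100% means no change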
STAT1 inh-2: STAT1 signaling inhibitors, confirmation, cell-based, HTS, luciferase reporter; AID 1263, 2008; NIH 3T3 STAT1-luciferase reporter, IFN-gamma, luminescence; shares compounds with STAT1 inh-1; inhibition, % at 5.5 µM; hit rate 55% among 200;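 active = triplicate mean inhibition exceeding the hit cutoff computed for the primary STAT1 screen, cut at about 35% in these data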;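 note: 0% = DMSO with IFN-gamma and 100% = 300 µM nifuroxazide with IFN-gamma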
NFkB inh: NF-kB reporter inhibitors, TNF-alpha stimulated, counter-screen for STAT1 inhibitor project, cell-based, HEK293T, luciferase luminescence | shares compounds with STAT1 inh-1 | TNF-alpha induced | inhibition, % at 5.7 µM | hit rate 30% among 200 | AID 1303, 2008;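 active = inhibition above the mean of solvent-only control wells plus 3 SD of those wells, cut at about 15% in these data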;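 note: 0% = DMSO with TNF-alpha and 100% = MG-132 control with TNF-alpha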
STAT3 inh STAT1c: STAT3 reporter inhibition by STAT1 hits, counter-screen for STAT1 inhibitor project, U3A cells, luciferase, luminescence, triplicate. shares compounds with STAT1 inh-1. IL-6 STAT3 luciferase reporter; cells lacking STAT1. inhibition, % at 5.7 µM. hit rate 20% among 200. AID 1310, 2008;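 active = inhibition above the mean of solvent-only control wells plus 3 SD, set per campaign, cut at about 25% in these data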;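 note: 0% = IL-6 plus DMSO and 100% = IL-6 plus nifuroxazide control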
* = called active by the depositor; . = not tested or not shown. Only some compounds are listed: those with a hit (about 2.4% of all), similar ones and a draw of the others.

SMILES	STAT3 inh	b-catenin transl	MT stabilizer	STAT3 act-1	STAT1 inh-1	STAT3 act-2	NFkB act 2	STAT1 act STAT3c	others
c1ccc2c(CN3CCCCCCC3)c[nH]c2c1	-55.9	0.0	2.4	152.8*	16.3	149.3*	101.7	85.2
O=c1c2ccccc2nc(-c2ccc(-c3ccccc3)cc2)n1-c1ccncc1	-36.2	-1.7	4.7	143.9*	-1.4	134.5*	103.3	109.6
Cc1cc(C)cc(N2C(=O)NC(=O)/C(=C\c3cccn3-c3ccccc3)C2=O)c1	-3.0	0.3	3.3	105.8	21.2	.	.	.
CC(C)(C)NC(=S)/N=C(\N)N[N+](=O)[O-]	6.2	-1.9	5.4	97.9	2.8	.	.	.
CC(C)[C@H]1C(=O)O[C@H](C(C)C)C(=O)N(C)[C@@H](C(C)C)C(=O)O[C@H](C(C)C)C(=O)N(C)[C@@H](C(C)C)C(=O)O[C@H](C(C)C)C(=O)N1C	.	-4.8	4.3	.	46.8*	.	.	.	STAT1 inh-2=27.9;NFkB inh=4.2;STAT3 inh STAT1c=17.2
Cc1ccccc1OCCCn1cc(C(=O)C(=O)N2CCOCC2)c2ccccc21	11.0	6.3	3.9	92.7	-4.4	.	.	.
Cc1ccc(-c2nc3ccccc3c(=O)n2-c2ccncc2)cc1	3.4	-1.1	3.5	99.0	-12.6	.	.	.
C=CCSc1nc2c(c(-c3ccsc3)c1C#N)CN(C)CC2	.	0.2	.	.	.	.	.	.
c1ccc2c(CN3CCN(C4CCCCC4)CC3)c[nH]c2c1	-71.5	-2.2	5.6	166.2*	15.6	146.3*	101.3	89.5
Cc1cc(C)cc(N2C(=O)NC(=O)/C(=C\c3cccn3-c3ccc(Cl)cc3)C2=O)c1	-4.3	0.1	9.3	110.5	38.2*	.	.	.	STAT1 inh-2=23.4;NFkB inh=-38.7;STAT3 inh STAT1c=-21.2
CCC(CC)NCc1c[nH]c2ccccc12	-51.4	-0.3	2.6	146.1*	12.5	163.5*	111.9	101.0
Cc1nn(Cc2c(Cl)cccc2Cl)c(Cl)c1C(=O)O	5.4	-4.4	5.5	97.1	2.2	.	.	.
C=CCn1c(O)c(/C=C2/C=CC=N2)c(=O)[nH]c1=O	2.4	-2.7	6.8	94.5	-6.2	.	.	.
O=c1[nH]c(=O)n(Cc2ccccc2Cl)c(O)c1/C=C1/C=CC=N1	-42.6	-1.1	29.2*	138.9*	1.0	123.6	105.8	102.4
